Data on three molecules can be found in ChEMBL document CHEMBL3243924, “Synthesis and biological activity of 5-fluoro- and 5-methyl-1,3-oxazine-2,6(3H)-dione” (J Med Chem, 1979).

Some results are limits rather than exact numbers.

Data set [1] concerns Enterococcus faecium. Kind of data set: Growth inhibition of Streptococcus faecium. Format: functional.
Data set [2] has as its system Escherichia coli. Kind of data set: Growth inhibition of Escherichia coli. The class given is functional.
The subject of data set [3] is L1210. Briefly: Growth inhibition of mouse L1210 cells. Format: functional.
Data set [4] has as its system Enterococcus faecium. Kind of data set: Growth inhibition of Streptococcus faecium assessed as [I]/[S] for 50% growth inhibition in presence of 1 uM to 1 mM thymine. The class given is functional.
Data set [5] concerns Enterococcus faecium. Briefly: Growth inhibition of Streptococcus faecium assessed as [I]/[S] for 50% growth inhibition in presence of 1 uM to 1 mM thymidine. Format: functional.
Data set [6] concerns Enterococcus faecium. Briefly: Growth inhibition of Streptococcus faecium assessed as inhibition index [I]/[S] for 50% growth inhibition in presence of 1 uM to 1 mM 2'-deoxyuridine. Format: functional.
For data set [7], the system named is Enterococcus faecium. Briefly: Growth inhibition of Streptococcus faecium assessed as [I]/[S] for 50% growth inhibition in presence of 1 uM to 1 mM uracil. Format: functional.
Data set [8] concerns Enterococcus faecium. Briefly: Growth inhibition of Streptococcus faecium assessed as [I]/[S] for 50% growth inhibition in presence of 1 uM to 1 mM uridine. Format: functional.
Data set [9] relates to Enterococcus faecium. Briefly: Growth inhibition of Streptococcus faecium assessed as [I]/[S] for 50% growth inhibition in presence of 1 uM to 1 mM 2'-deoxycytidine. Format: functional.
The test system of data set [10] is Enterococcus faecium. Kind of data set: Growth inhibition of Streptococcus faecium assessed as [I]/[S] for 50% growth inhibition in presence of 1 uM to 1 mM cytidine. The class given is functional.
The subject of data set [11] is Enterococcus faecium. Kind of data set: Growth inhibition of Streptococcus faecium assessed as [I]/[S] for 50% growth inhibition in presence of 1 uM to 1 mM cytosine. The class given is functional.
Data set [12] can be described thus: Stability of the compound in bacterial growth medium assessed as compound degradation at pH 7.2. The note with it: buffer. In a few lines: (§1)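 Compound held in bacterial growth medium at pH 7.2. Degradation was followed as the time-dependent decrease in UV absorbance at 306 nm.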
A short description of data set [13]: Stability of the compound in bacterial growth medium by UV spectra analysis. In a few lines: as §1
Data set [14] in a line: Stability of the compound in mouse […] cell growth medium assessed as compound degradation.
The nature of data set [15]: Half life in synthetic growth medium at 37 degC.
Data set [16] can be described thus: Stability of the compound in synthetic growth medium assessed as compound remaining at 37 degC after 16 hrs. The following applies: read-out: Stability. The class given is physicochemical.

In the case of `O=c1[nH]cc(F)c(=O)o1`, the ID50 stood at 9 ×10⁻⁸ M in [1], 1 ×10⁻⁷ M in data set [2] and 1 ×10⁻⁵ M in data set [3]. For the same molecule, the Ratio in [4] was determined as 120; in [5], 110; in data set [6] it was 100; in data set [7] it was 90; in [8] it was 90; in [9], 10. Also, the Ratio is 8 in data set [10] and 7 in data set [11]. The Stability entry in data set [12], in [13] and in data set [14] was “Unstable” each time. This molecule gave a half-life in data set [15] of 4 h.
On to `O=c1cc[nH]c(=O)o1`, for which the ID50 in data set [1] is listed as 2 ×10⁻⁵ M; in data set [2], 4 ×10⁻⁷ M; in [3], 4 ×10⁻⁵ M. The remaining at 16 h in data set [16] was determined as 15%.
Take `Cc1c[nH]c(=O)oc1=O`: the ID50 in data set [1] is listed as over 1 ×10⁻⁴ M; in data set [2] it was 3 ×10⁻⁴ M; in data set [3], over 1 ×10⁻⁴ M.

The half-life is how long it takes for the measured level to halve. Low values mean fast loss, high ones slow loss.
